From ChEMBL document CHEMBL2417416, “Total synthesis and full histone deacetylase inhibitory profiling of Azumamides A-E as well as β²- epi-Azumamide E and β³-epi-Azumamide E” (J Med Chem, 2013) come the findings set out here.

The inhibition is the change of the read-out against control, counted positive when it falls. The Ki is the dissociation constant of the complex between target and ligand, obtained from inhibition or displacement.

SMILES strings stand for the structures.

For test [1], the target named is T1, Polyamine deacetylase HDAC10 (Homo sapiens) (UniProt Q969S8).
T1 sequence (whole entry): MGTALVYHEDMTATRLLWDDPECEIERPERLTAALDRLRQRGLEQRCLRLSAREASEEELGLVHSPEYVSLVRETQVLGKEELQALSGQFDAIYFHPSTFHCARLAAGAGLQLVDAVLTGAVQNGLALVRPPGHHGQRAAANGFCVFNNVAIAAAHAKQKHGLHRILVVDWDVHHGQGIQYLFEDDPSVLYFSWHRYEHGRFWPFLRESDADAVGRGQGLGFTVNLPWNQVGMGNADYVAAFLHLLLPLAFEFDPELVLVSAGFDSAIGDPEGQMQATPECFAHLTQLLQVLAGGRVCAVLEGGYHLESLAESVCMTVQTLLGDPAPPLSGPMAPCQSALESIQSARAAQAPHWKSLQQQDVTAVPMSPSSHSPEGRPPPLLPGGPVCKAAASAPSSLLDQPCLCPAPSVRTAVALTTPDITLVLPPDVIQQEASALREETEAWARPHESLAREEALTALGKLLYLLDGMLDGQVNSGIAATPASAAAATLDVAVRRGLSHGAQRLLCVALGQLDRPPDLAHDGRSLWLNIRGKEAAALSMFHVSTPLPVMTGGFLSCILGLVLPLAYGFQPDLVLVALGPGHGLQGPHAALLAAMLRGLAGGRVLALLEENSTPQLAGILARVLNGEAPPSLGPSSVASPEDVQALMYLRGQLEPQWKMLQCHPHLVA
Kind of test: Inhibition of recombinant human HDAC10 enzyme using tetrapeptide Ac-ArgThr-Lys(Ac)Lys(Ac)-AMC as substrate at 50 uM after 15 to 30 mins. The procedure, abridged: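 Recombinant human HDAC10 (500 ng/well) was screened at 50 μM compound, with 100 μM of the Lys(Ac)-Lys(Ac)-AMC tetrapeptide substrate, in Tris-HCl pH 8.0 buffer with NaCl, KCl, MgCl2 and 0.5 mg/mL BSA. Plates were incubated 30 min at 37 °C, then developed with trypsin (0.4 mg/mL) for 15–30 min at room temperature and read at ex 360/em 460 nm. There were at least two assays in duplicate.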

Test [2] has as its target T2, Histone deacetylase 11 (Homo sapiens) (UniProt Q96DB2).
T2 sequence (whole entry): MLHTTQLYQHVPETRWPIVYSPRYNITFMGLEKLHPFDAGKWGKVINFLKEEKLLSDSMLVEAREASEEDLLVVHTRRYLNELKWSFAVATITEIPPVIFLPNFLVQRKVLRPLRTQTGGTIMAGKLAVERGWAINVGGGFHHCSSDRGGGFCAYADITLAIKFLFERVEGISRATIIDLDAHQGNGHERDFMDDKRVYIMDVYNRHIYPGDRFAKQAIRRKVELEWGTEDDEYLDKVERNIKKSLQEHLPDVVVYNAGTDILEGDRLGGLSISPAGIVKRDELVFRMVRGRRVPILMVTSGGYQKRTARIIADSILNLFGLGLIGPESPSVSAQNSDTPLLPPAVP
As to the kind of experiment: Inhibition of recombinant human HDAC11 enzyme using Ac-LeuGlyLys(Ac)-AMC as substrate at 50 uM after 15 to 30 mins. The gist of the method:
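HDAC11 (500 ng/well) was tested at a single 50 μM peptide concentration with 80 μM Ac-Leu-Gly-Lys(Ac)-AMC in Tris-HCl pH 8.0 buffer containing BSA, for 30 min at 37 °C. Trypsin development (0.4 mg/mL, 15–30 min, room temperature) released AMC, read at ex 360/em 460 nm. […] There were at least two assays in duplicate.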

Test [3] deals with T3, Protein deacetylase HDAC6 (Homo sapiens) (UniProt Q9UBN7).
T3 sequence (whole entry): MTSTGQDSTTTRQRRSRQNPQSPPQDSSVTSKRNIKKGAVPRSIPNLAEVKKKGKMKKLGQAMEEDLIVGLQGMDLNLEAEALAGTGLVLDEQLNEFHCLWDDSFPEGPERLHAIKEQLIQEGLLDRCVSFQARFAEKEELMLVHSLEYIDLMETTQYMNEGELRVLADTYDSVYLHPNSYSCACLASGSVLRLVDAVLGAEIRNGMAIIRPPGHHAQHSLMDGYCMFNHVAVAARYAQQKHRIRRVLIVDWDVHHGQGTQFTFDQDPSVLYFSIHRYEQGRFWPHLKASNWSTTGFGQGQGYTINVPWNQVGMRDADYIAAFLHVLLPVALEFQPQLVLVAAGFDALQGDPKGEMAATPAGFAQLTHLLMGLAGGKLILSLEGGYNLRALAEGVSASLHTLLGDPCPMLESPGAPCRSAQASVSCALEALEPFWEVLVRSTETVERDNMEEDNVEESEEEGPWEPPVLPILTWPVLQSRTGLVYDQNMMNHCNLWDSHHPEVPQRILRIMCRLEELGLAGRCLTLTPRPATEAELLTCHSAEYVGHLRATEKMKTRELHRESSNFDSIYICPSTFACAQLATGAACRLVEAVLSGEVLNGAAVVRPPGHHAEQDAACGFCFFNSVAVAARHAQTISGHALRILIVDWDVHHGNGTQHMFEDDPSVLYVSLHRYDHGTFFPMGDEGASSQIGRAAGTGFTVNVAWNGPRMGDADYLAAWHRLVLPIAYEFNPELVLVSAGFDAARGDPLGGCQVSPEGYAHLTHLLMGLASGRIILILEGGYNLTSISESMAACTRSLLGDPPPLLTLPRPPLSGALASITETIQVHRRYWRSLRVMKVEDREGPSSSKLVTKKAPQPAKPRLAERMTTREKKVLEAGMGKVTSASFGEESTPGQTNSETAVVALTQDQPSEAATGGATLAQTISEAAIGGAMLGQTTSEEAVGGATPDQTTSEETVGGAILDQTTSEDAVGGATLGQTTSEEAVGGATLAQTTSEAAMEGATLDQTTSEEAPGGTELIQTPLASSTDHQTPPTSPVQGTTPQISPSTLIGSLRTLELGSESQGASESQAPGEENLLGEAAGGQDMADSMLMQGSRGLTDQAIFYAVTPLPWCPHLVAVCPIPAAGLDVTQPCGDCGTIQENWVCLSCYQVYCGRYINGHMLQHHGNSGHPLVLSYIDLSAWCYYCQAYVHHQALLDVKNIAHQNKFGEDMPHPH
Kind of test: Inhibition of recombinant human HDAC6 enzyme using flurogenic Ac-LeuGlyLys (Ac)-AMC as substrate at 50 uM after 15 to 30 mins. The gist of the method:
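The single-point screen used HDAC6 at 60 ng/well, 50 μM compound and 80 μM Ac-Leu-Gly-Lys(Ac)-AMC in pH 8.0 Tris buffer with 0.5 mg/mL BSA, incubated 30 min at 37 °C. Trypsin (0.4 mg/mL) was added for 15–30 min at room temperature, and fluorescence was read at 360/460 nm. Each result came from two or more assays run in duplicate.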

For test [4], the target named is T4, Histone deacetylase 8 (Homo sapiens) (UniProt Q9BY41).
T4 sequence (whole entry): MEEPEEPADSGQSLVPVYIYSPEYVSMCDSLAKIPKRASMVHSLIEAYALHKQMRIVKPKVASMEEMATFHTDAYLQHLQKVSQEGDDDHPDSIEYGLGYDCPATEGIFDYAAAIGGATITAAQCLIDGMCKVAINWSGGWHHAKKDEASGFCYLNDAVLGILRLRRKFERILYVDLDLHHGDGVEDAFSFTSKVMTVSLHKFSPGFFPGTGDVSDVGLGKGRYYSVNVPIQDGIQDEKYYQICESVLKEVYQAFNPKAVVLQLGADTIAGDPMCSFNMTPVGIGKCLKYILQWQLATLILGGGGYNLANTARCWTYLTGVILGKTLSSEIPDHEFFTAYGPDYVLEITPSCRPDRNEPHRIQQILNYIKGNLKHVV
As to the kind of experiment: Inhibition of recombinant human HDAC8 enzyme using Ac-LeuGlyLys (tfa)-AMC as substrate at 50 uM after 15 to 30 mins. The gist of the method: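 HDAC8 (5 ng/well) was incubated 30 min at 37 °C with 50 μM compound and 400 μM trifluoroacetylated substrate Ac-Leu-Gly-Lys(Tfa)-AMC in Tris-HCl pH 8.0 buffer with NaCl, KCl, MgCl2 and BSA. Trypsin (0.4 mg/mL) development ran 15–30 min at room temperature, with a 360/460 nm read-out. There were at least two separate duplicate assays.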

Test [5] concerns the target Histone deacetylase 3/NCoR1 (Homo sapiens) (UniProt O15379+O75376). Conditions: 50 uM.
Another test deals with T5, Histone deacetylase 11 (Homo sapiens, UniProt Q96DB2).
T5 sequence (Q96DB2 whole entry): T2 sequence (whole entry)
Kind of test: Inhibition of recombinant human HDAC11 enzyme using Ac-LeuGlyLys(Ac)-AMC as substrate after 15 to 30 mins.

Another test has as its target T6, Histone deacetylase 8 (Homo sapiens, UniProt Q9BY41).
T6 sequence (Q9BY41 whole entry): T4 sequence (whole entry)
Kind of test: Inhibition of recombinant human HDAC8 enzyme using Ac-LeuGlyLys (tfa)-AMC as substrate after 15 to 30 mins.

In test [6] the target is Histone deacetylase 3/NCoR1 (Homo sapiens, UniProt O15379). As to the kind of experiment: Inhibition of GST-tagged recombinant human HDAC3/NcoR1 enzyme using flurogenic Ac-LeuGlyLys (Ac)-AMC as substrate after 15 to 30 mins. Format: protein-complex assay.
The next test addresses Histone deacetylase 2 (Homo sapiens, UniProt Q92769). Kind of test: Inhibition of recombinant human HDAC2 enzyme using flurogenic Ac-LeuGlyLys (Ac)-AMC as substrate after 15 to 30 mins.
In a further test the target is Histone deacetylase 1 (Homo sapiens, UniProt Q13547). Kind of test: Inhibition of recombinant human HDAC1 enzyme using flurogenic Ac-LeuGlyLys (Ac)-AMC as substrate after 15 to 30 mins.
Test [7] concerns the target T7, Polyamine deacetylase HDAC10 (Homo sapiens, UniProt Q969S8).
T7 sequence (Q969S8 whole entry): T1 sequence (whole entry)
Kind of test: Inhibition of recombinant human HDAC10 enzyme using tetrapeptide Ac-ArgThr-Lys(Ac)Lys(Ac)-AMC as substrate after 15 to 30 mins.

Test [8] has as its target T8, Protein deacetylase HDAC6 (Homo sapiens, UniProt Q9UBN7).
T8 sequence (Q9UBN7 whole entry): T3 sequence (whole entry)
Kind of test: Inhibition of recombinant human HDAC6 enzyme using flurogenic Ac-LeuGlyLys (Ac)-AMC as substrate after 15 to 30 mins.

Sequence of Histone deacetylase 2 (Q92769 whole entry): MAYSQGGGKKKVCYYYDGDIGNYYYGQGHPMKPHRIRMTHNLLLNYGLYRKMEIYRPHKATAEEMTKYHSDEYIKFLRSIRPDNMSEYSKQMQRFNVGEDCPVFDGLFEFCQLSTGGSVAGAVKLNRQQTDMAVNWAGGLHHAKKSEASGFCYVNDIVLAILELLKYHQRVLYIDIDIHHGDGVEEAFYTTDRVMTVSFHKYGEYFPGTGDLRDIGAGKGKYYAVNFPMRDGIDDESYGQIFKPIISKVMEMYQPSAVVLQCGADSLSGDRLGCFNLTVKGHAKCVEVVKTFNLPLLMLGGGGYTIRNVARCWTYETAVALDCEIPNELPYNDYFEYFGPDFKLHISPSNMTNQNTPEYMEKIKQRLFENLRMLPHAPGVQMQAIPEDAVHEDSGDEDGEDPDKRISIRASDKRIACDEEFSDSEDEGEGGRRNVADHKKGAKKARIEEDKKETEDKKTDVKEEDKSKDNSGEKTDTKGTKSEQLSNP
Sequence of Histone deacetylase 1 (Q13547 whole entry): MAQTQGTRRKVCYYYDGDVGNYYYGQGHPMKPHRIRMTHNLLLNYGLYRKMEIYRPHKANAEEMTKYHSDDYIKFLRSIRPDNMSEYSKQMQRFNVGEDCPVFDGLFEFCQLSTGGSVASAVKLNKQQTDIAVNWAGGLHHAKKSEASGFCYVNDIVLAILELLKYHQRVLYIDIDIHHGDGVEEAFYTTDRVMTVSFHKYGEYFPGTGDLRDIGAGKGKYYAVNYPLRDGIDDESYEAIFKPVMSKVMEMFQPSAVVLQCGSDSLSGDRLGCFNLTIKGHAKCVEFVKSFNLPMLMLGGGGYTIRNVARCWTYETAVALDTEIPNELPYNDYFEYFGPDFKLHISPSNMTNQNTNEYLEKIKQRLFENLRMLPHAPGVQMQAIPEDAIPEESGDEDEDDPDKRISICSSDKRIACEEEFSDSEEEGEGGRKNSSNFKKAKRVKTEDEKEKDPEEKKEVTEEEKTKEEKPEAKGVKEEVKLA
Sequence of Histone deacetylase 3/NCoR1 (O15379 whole entry): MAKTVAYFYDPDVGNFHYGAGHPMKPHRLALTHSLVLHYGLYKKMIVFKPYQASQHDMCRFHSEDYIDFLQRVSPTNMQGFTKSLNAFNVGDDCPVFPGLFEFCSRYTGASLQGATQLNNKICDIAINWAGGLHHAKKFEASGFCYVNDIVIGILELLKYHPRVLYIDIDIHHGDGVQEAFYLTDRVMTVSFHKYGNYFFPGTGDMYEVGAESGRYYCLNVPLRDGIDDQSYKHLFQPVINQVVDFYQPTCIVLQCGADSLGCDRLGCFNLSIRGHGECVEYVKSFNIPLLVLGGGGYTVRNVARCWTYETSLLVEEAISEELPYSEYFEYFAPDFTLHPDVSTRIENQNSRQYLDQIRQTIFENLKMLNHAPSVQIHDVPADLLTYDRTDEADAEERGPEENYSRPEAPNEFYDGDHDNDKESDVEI
Sequence of Histone deacetylase 3/NCoR1 (O75376 whole entry, further chain): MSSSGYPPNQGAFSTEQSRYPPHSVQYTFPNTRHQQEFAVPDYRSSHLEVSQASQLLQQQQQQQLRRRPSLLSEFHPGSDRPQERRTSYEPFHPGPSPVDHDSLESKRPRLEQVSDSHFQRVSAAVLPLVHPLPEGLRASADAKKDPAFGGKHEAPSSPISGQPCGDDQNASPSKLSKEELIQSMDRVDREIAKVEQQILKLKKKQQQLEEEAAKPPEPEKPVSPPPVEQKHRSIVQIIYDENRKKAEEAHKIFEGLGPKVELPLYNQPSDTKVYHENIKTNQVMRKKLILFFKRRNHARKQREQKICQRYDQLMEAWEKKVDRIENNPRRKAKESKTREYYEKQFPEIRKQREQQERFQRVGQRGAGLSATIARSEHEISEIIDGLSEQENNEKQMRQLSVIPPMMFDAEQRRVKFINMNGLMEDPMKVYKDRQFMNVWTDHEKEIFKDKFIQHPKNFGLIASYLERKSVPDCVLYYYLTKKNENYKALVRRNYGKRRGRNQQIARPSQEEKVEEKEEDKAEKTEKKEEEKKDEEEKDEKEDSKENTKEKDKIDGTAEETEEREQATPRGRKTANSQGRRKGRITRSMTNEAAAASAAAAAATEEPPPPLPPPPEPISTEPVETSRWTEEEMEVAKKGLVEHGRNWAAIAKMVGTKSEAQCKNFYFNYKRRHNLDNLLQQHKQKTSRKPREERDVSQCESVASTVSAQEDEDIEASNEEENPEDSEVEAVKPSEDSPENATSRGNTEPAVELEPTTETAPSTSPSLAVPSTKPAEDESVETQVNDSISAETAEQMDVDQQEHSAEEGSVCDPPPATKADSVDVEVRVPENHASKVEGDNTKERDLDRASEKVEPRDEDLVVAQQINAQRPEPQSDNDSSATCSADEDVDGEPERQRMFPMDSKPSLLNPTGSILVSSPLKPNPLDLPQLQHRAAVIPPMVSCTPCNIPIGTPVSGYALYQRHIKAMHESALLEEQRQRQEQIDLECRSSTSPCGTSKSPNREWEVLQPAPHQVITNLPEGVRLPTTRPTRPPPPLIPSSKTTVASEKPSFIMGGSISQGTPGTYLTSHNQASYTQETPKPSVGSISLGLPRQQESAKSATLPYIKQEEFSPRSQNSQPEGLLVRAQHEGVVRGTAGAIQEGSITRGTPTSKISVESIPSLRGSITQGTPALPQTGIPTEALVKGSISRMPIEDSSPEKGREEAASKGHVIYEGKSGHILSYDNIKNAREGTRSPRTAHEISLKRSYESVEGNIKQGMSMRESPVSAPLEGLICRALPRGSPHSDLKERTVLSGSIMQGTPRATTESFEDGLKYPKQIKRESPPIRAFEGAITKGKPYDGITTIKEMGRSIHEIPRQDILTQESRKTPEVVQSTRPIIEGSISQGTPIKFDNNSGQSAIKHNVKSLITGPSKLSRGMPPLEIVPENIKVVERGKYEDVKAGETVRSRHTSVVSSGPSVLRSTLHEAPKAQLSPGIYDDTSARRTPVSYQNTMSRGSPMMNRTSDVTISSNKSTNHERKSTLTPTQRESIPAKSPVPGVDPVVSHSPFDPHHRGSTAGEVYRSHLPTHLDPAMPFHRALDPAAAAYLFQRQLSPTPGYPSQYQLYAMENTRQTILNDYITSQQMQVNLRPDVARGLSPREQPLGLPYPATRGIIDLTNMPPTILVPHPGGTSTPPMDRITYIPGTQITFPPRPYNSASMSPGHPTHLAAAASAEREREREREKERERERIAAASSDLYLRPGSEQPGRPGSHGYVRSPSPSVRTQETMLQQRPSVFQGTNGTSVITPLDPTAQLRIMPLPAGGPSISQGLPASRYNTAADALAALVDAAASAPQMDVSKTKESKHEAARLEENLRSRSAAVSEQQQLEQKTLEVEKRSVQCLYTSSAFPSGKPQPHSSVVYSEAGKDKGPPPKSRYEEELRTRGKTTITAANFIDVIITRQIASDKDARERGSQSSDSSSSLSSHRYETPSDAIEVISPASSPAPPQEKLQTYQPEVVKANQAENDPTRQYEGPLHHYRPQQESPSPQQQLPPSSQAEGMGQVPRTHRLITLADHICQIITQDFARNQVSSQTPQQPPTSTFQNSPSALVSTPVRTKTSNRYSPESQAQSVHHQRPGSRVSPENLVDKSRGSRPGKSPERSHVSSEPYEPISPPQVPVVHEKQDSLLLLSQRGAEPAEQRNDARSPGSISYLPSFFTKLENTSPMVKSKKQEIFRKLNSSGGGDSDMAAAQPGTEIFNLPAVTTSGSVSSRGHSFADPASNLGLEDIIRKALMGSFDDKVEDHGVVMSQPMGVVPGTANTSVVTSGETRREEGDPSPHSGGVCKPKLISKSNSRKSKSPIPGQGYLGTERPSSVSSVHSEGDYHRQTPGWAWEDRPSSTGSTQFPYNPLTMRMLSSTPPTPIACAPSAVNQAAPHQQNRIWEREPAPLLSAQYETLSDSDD

As to `CC(C)[C@H]1NC(=O)[C@@H](C)[C@H](C/C=C\CCC(=O)O)NC(=O)[C@@H](Cc2ccccc2)NC(=O)[C@@H](C)NC1=O`, the inhibition in test [1], in test [2], in test [3], in test [4] and in test [5] was under 50% each time.

For the molecule `CC(C)[C@H]1NC(=O)[C@H](C)[C@@H](C/C=C\CCC(=O)O)NC(=O)[C@@H](Cc2ccccc2)NC(=O)[C@@H](C)NC1=O`, the inhibition in [1], in [2], in test [3], in test [4] and in test [5] was under 50% each time.

In the case of `CC(C)[C@H]1NC(=O)[C@@H](C)[C@@H](C/C=C\CCC(N)=O)NC(=O)[C@@H](Cc2ccccc2)NC(=O)[C@@H](C)NC1=O` [AZUMAMIDE A], the inhibition in [1] and in test [3] was under 50% in each case. For the same molecule, the Ki was over 5 µM on Histone deacetylase 11; over 5 µM on Histone deacetylase 8; 3.2 µM in [6]; over 5 µM at Histone deacetylase 2; over 5 µM at Histone deacetylase 1.

Turning to `CC(C)[C@H]1NC(=O)[C@@H](C)[C@@H](C/C=C\CCC(N)=O)NC(=O)[C@@H](Cc2ccc(O)cc2)NC(=O)[C@@H](C)NC1=O` [AZUMAMIDE B], the inhibition in [1], in test [3] and in test [4] was under 50% throughout. For the same molecule, the Ki is over 5 µM on Histone deacetylase 11, 3 µM in test [6], 3 µM at Histone deacetylase 2 and 5 µM on Histone deacetylase 1.

`CC(C)[C@H]1NC(=O)[C@@H](C)[C@@H](C/C=C\CCC(=O)O)NC(=O)[C@@H](Cc2ccc(O)cc2)NC(=O)[C@@H](C)NC1=O` [AZUMAMIDE C]: the Ki at Histone deacetylase 11 was 0.035 µM; in test [7], 0.01 µM; in test [8] it was 2 µM; at Histone deacetylase 8, over 5 µM; in test [6], 0.014 µM; at Histone deacetylase 2, 0.04 µM. The inhibitory constant (Ki) on Histone deacetylase 1 came to 0.032 µM.

Regarding `C[C@@H]1C(=O)N[C@H](C)C(=O)N[C@H](C)C(=O)N[C@H](Cc2ccccc2)C(=O)N[C@@H]1C/C=C\CCC(N)=O` [AZUMAMIDE D], the inhibition in [1], in test [3] and in test [4] was under 50% each time. Further, the Ki at Histone deacetylase 11 was over 5 µM; in test [6], 3.7 µM; on Histone deacetylase 2 it was over 5 µM; at Histone deacetylase 1 it was over 5 µM.

Take `CC(C)[C@H]1NC(=O)[C@@H](C)[C@@H](C/C=C\CCC(=O)O)NC(=O)[C@@H](Cc2ccccc2)NC(=O)[C@@H](C)NC1=O` [AZUMAMIDE E]: the Ki was 0.06 µM on Histone deacetylase 11; 0.02 µM in test [7]; over 5 µM in test [8]; 4.4 µM on Histone deacetylase 8; 0.025 µM in test [6].

As for `C/C=C1\NC(=O)[C@H]2CSSCC/C=C/[C@H](CC(=O)N[C@H](C(C)C)C(=O)N2)OC(=O)[C@H](C(C)C)NC1=O` [ROMIDEPSIN], the inhibitory constant (Ki) at Histone deacetylase 1 came out at 2e-06 µM.
